Results from ChEMBL document CHEMBL1156136, “Hypoxia-activated prodrugs: substituent effects on the properties of nitro seco-1,2,9,9a-tetrahydrocyclopropa[c]benz[e]indol-4-one (nitroCBI) prodrugs of DNA minor groove alkylating agents” (J Med Chem, 2009).
pIC50: −log10 of the molar value.

Legend:
HT-29 [1] = test: Cytotoxicity against human HT-29 cells in oxic condition after 4 hrs by sulforhodamine B assay; assay type: functional, cell-based; conditions: HT-29, 4 h
How it was run: (§1)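 Log-phase monolayers exposed to drug for 4 h under aerobic (20% O2) or anoxic (<20 ppm O2) conditions, then sulforhodamine B staining 5 days later. IC50 interpolated as concentration lowering cell density to 50% of same-plate controls. HCR = IC50(oxic)/IC50(hypoxic), mean of intraexperiment ratios. A549 P450R line is a stable transfectant with 9-fold higher cytochrome c reduction rate than parent.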

SK-OV-3 [2] = test: Hypoxic cytotoxicity ratio, IC50 for human SKOV3 cells in oxic condition to IC50 for human SKOV3 cells in hypoxic condition; assay type: functional; how it was run: as §1
HT-29 [3] = test: Cytotoxicity against human HT-29 cells in hypoxic condition after 4 hrs by sulforhodamine B assay; assay type: functional, cell-based; conditions: HT-29, 4 h; how it was run: as §1
HT-29 [4] = test: Hypoxic cytotoxicity ratio, IC50 for human HT-29 cells in oxic condition to IC50 for human HT-29 cells in hypoxic condition; assay type: functional; how it was run: as §1
SK-OV-3 [5] = test: Cytotoxicity against human SKOV3 cells in oxic condition after 4 hrs by sulforhodamine B assay; assay type: functional, cell-based; conditions: SK-OV-3, 4 h; how it was run: as §1
SK-OV-3 [6] = test: Cytotoxicity against human SKOV3 cells in hypoxic condition after 4 hrs by sulforhodamine B assay; assay type: functional, cell-based; conditions: SK-OV-3, 4 h; how it was run: as §1

Row | Structure (SMILES) | pIC50 (HT-29 [1]) | Ratio IC50 (SK-OV-3 [2]) | pIC50 (HT-29 [3]) | Ratio IC50 (HT-29 [4]) | pIC50 (SK-OV-3 [5]) | pIC50 (SK-OV-3 [6])
1 | COc1cc2cc(C(=O)N3CC(CCl)c4c3cc(N)c3ccccc43)[nH]c2c(OC)c1OC (stereo not drawn) | 6.07 | 1 | 8.60 | 0.76 | 5.89 | 8.77
2 | CN(C)CCOc1ccc2[nH]c(C(=O)N3CC(CCl)c4c3cc([N+](=O)[O-])c3c([N+](=O)[O-])cccc43)cc2c1 (stereo not drawn) | 5.55 | 2.9 | 8.89 | 2.2 | 5.39 | 8.85
3 | COC(=O)c1ccc2c3c(cc([N+](=O)[O-])c2c1)N(C(=O)c1cc2cc(OC)c(OC)c(OC)c2[nH]1)CC3CCl (stereo not drawn) | 5.72 | 4 | 9.09 | 3.2 | 5.96 | 9.29
4 | COc1cc2cc(C(=O)N3CC(CCl)c4c3cc([N+](=O)[O-])c3cc(S(N)(=O)=O)ccc43)[nH]c2c(OC)c1OC (stereo not drawn) | 4.37 | 10 | 7.92 | 3.6 | 4.43 | 8.43
5 | COc1cc2cc(C(=O)N3CC(CCl)c4c3cc([N+](=O)[O-])c3ccc(S(N)(=O)=O)cc43)[nH]c2c(OC)c1OC (stereo not drawn) | 4.62 | 2.6 | 7.85 | 1.9 | 4.92 | 8.31
6 | CN(C)CCOc1ccc2[nH]c(C(=O)N3CC(CCl)c4c3cc([N+](=O)[O-])c3c(C(N)=O)cccc43)cc2c1 (stereo not drawn) | 4.64 | 18 | 8.82 | 43 | 4.30 | 8.49
7 | COc1cc2cc(C(=O)N3CC(CCl)c4c3cc([N+](=O)[O-])c3c(C(C)=O)cccc43)[nH]c2c(OC)c1OC (stereo not drawn) | 6.17 | 3.4 | 9.48 | 2 | 6.30 | 9.85
8 | COc1cc2cc(C(=O)N3CC(CCl)c4c3cc([N+](=O)[O-])c3cc(C(C)=O)ccc43)[nH]c2c(OC)c1OC (stereo not drawn) | 5.39 | 19 | 9.03 | 5.2 | 5.29 | 9.36
